{"source": "ChEMBL document CHEMBL5653631", "about": "“A Potent and Selective ULK1 Inhibitor Suppresses Autophagy and Sensitizes Cancer Cells to Nutrient Stress” (iScience, 2018)", "key": {"[1]": {"target": "Ephrin type-A receptor 4 (Homo sapiens) (UniProt P54764)", "sequence (P54764 whole entry)": "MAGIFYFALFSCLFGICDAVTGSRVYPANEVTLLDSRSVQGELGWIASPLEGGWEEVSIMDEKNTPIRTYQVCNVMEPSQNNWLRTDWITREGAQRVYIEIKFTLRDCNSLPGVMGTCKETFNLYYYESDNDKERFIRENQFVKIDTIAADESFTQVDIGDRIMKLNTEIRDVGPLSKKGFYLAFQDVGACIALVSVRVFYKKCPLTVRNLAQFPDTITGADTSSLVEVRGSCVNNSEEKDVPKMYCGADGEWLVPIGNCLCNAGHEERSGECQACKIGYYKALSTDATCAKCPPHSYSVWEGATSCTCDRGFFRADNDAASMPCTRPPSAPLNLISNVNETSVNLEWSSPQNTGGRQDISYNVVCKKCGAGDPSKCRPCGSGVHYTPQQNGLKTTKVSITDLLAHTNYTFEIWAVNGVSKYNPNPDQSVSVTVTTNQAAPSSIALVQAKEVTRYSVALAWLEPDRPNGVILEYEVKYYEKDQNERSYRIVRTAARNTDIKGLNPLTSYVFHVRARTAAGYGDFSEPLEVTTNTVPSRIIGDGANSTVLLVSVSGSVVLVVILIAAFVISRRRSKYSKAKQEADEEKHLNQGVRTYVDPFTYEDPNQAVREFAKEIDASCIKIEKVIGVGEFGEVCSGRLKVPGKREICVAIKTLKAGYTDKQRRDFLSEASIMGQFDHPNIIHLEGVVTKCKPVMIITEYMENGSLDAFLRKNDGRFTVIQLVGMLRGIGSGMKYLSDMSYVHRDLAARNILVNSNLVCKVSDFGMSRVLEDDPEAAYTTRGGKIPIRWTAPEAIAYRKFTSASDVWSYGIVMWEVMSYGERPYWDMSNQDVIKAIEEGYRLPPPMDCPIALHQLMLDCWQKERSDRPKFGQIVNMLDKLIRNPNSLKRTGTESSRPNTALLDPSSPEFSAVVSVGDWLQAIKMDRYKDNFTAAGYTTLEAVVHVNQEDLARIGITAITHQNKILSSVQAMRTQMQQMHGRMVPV", "assay": "Inhibition of human recombinant EphA4 at 40 nM related to control ULK1"}, "[2]": {"target": "T1, Dual specificity protein kinase TTK (Homo sapiens) (UniProt P33981)", "T1 sequence (whole entry)": "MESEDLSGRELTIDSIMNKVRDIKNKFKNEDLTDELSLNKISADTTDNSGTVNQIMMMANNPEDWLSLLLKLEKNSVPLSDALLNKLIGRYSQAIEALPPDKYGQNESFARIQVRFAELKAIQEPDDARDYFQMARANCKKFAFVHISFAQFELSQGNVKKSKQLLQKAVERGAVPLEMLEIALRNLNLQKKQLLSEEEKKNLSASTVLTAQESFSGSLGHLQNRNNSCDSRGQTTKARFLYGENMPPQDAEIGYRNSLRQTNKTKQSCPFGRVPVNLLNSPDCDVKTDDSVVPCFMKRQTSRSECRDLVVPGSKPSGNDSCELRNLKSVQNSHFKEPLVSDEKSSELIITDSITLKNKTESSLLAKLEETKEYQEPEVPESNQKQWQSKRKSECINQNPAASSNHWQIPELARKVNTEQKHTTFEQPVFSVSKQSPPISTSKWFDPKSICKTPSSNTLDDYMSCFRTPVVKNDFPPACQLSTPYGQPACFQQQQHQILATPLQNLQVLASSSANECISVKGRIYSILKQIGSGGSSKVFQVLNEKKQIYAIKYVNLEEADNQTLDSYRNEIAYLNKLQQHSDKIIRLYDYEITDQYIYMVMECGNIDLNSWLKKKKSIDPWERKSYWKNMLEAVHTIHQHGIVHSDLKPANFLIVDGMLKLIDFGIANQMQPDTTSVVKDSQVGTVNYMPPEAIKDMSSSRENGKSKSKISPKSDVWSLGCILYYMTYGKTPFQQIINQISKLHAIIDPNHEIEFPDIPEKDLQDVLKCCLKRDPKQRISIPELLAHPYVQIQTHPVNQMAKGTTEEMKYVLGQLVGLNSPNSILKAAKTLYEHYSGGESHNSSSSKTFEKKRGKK", "assay": "Inhibition of human recombinant TTK at 40 nM related to control ULK1"}, "[3]": {"target": "Serine/threonine-protein kinase 25 (Homo sapiens) (UniProt O00506)", "sequence (O00506 whole entry, looked up)": "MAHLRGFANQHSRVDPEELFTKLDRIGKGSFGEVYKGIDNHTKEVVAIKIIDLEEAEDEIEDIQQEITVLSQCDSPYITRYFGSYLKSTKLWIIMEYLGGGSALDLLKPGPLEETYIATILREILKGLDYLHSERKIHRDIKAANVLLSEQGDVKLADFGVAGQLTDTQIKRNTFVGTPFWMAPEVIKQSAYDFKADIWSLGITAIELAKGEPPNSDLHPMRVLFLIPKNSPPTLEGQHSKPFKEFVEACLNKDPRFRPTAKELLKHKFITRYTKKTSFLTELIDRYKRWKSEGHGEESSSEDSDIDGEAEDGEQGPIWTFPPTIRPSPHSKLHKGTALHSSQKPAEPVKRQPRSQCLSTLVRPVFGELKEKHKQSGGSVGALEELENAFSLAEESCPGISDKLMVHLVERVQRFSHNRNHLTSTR", "assay": "Inhibition of human recombinant YSK1 at 40 nM in presence of ATP by radiometric assay relative to control"}, "[4]": {"species_on_record": "Homo sapiens", "assay": "Inhibition of human recombinant ABL at 40 nM related to control ULK1", "procedure,_shortened": "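Radiometric activity assays in a panel of 327 human recombinant kinases, each run in duplicate at one inhibitor concentration. Activity remaining is expressed as percent of vehicle control, and percent inhibition is calculated as 100% minus percent activity remaining.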"}, "[5]": {"target": "Serine/threonine-protein kinase pim-1 (Homo sapiens) (UniProt P11309)", "sequence (P11309 whole entry, looked up)": "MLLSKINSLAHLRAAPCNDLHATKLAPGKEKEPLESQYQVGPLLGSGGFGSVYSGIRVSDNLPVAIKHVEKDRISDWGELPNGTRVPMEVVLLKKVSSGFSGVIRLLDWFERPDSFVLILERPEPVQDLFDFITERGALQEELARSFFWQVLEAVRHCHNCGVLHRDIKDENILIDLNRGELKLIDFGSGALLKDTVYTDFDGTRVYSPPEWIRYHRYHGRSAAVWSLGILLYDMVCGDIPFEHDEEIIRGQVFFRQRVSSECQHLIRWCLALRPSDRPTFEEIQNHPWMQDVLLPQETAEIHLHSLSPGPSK", "assay": "Inhibition of human recombinant PIM1 at 40 nM related to control ULK1"}, "[6]": {"target": "Protein kinase C eta type (Homo sapiens) (UniProt P24723)", "sequence (P24723 whole entry)": "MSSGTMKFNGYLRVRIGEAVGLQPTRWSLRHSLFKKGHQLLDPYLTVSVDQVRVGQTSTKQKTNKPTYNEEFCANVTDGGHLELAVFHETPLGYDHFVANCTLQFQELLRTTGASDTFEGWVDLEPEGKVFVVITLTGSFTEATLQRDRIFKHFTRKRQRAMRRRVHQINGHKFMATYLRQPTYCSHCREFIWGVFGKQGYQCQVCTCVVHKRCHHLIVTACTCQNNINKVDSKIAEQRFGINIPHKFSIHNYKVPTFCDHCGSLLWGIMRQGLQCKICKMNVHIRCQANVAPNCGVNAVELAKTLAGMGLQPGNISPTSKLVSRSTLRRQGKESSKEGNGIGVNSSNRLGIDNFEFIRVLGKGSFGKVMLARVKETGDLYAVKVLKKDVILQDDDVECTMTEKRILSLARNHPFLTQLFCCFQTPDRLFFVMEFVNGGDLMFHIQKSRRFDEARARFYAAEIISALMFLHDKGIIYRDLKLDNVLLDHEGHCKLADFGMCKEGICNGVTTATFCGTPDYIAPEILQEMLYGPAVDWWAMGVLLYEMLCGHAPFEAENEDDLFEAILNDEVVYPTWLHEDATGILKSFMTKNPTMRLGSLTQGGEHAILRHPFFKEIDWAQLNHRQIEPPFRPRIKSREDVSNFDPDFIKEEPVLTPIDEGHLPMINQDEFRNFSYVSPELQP", "assay": "Inhibition of human recombinant PKCH at 40 nM related to control ULK1"}, "[7]": {"target": "Serine/threonine-protein kinase PAK 4 (Homo sapiens) (UniProt O96013)", "sequence (O96013 whole entry, looked up)": "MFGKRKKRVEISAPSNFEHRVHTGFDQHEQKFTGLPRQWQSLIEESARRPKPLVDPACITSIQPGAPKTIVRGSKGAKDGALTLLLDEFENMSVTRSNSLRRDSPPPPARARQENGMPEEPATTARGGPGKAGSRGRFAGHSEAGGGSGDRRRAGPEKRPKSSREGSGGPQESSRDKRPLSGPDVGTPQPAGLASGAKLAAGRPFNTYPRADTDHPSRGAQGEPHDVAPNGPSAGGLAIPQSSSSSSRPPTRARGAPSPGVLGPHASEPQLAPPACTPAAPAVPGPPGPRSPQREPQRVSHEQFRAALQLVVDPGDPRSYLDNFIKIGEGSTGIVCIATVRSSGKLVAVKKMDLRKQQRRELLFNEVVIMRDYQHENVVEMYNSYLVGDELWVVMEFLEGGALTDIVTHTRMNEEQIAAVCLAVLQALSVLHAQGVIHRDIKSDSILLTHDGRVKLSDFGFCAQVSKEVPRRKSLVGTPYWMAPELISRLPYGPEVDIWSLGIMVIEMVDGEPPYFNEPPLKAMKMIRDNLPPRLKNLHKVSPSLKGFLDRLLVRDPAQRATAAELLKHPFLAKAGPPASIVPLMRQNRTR", "assay": "Inhibition of human recombinant PAK4 at 500 nM in presence of ATP by radiometric assay relative to control"}, "[8]": {"target": "RAF proto-oncogene serine/threonine-protein kinase (Homo sapiens) (UniProt P04049)", "assay": "Inhibition of human recombinant RAF1 at 500 nM related to control ULK1"}, "[9]": {"target": "Cyclin-dependent kinase 4 (Homo sapiens) (UniProt P11802)", "sequence (P11802 whole entry)": "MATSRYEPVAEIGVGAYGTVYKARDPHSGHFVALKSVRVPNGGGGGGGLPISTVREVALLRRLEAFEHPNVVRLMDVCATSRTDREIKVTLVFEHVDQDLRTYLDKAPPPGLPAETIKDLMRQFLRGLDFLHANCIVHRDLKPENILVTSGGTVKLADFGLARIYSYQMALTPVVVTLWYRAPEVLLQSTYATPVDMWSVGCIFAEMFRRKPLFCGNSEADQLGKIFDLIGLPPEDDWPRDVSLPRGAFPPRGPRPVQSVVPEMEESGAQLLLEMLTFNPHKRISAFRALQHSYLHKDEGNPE", "assay": "Inhibition of human recombinant CDK4 at 500 nM related to control ULK1"}, "[10]": {"target": "RAC-alpha serine/threonine-protein kinase (Homo sapiens) (UniProt P31749)", "sequence (P31749 whole entry)": "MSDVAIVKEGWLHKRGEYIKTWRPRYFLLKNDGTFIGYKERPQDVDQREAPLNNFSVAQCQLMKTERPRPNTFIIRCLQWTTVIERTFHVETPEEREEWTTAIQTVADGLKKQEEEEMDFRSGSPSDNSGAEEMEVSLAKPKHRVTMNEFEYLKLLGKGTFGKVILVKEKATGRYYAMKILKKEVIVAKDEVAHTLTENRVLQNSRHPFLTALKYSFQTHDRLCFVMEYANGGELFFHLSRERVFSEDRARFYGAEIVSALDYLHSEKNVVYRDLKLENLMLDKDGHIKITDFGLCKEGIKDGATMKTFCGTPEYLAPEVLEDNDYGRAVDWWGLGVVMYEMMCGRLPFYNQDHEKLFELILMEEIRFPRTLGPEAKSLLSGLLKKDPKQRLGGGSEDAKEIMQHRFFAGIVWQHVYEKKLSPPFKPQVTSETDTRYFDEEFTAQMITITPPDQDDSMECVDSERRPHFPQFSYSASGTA", "assay": "Inhibition of human recombinant AKT1 at 500 nM in presence of ATP by radiometric assay relative to control", "procedure,_shortened": "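Panel of 327 recombinant human kinases in radiometric activity assays, each screened in duplicate at a single inhibitor concentration; percent activity remaining relative to vehicle control, percent inhibition taken as 100 minus activity remaining.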"}, "[11]": {"target": "Serine/threonine-protein kinase 32C (Homo sapiens) (UniProt Q86UX6)", "sequence (Q86UX6 whole entry)": "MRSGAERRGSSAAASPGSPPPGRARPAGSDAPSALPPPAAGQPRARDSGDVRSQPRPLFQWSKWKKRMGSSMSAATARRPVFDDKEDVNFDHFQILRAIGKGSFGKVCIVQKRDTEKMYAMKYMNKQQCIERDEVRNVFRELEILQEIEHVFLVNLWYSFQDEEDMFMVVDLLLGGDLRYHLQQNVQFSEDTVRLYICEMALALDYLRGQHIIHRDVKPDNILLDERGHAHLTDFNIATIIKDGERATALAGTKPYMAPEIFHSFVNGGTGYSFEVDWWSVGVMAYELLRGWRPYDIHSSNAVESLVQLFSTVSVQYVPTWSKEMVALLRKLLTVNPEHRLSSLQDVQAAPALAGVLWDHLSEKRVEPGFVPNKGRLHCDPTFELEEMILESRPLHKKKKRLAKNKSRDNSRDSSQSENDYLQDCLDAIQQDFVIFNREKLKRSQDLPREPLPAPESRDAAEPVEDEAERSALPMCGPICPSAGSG", "assay": "Inhibition of human recombinant YANK3 at 500 nM in presence of ATP by radiometric assay relative to control"}, "[12]": {"target": "Serine/threonine-protein kinase 4 (Homo sapiens) (UniProt Q13043)", "sequence (Q13043 whole entry, looked up)": "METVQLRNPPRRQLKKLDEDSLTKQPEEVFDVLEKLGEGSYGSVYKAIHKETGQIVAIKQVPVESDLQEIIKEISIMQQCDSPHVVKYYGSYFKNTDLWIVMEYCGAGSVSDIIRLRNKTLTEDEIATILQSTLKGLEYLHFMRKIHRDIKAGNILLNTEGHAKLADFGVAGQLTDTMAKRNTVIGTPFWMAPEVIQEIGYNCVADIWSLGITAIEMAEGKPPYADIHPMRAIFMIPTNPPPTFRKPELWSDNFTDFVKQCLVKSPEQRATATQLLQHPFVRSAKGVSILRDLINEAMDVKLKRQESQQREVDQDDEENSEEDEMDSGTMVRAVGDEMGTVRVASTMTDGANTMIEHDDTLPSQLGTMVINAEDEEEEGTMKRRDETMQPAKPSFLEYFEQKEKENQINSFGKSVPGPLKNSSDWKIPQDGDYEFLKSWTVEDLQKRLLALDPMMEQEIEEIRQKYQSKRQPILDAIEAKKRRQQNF", "assay": "Inhibition of human recombinant MST1 at 500 nM in presence of ATP by radiometric assay relative to control"}, "[13]": {"target": "Mitogen-activated protein kinase 9 (Homo sapiens) (UniProt P45984)", "assay": "Inhibition of human recombinant JNK2 at 15 nM in presence of ATP by radiometric assay relative to control"}, "[14]": {"target": "T2, Serine/threonine-protein kinase ICK (Homo sapiens) (UniProt Q9UPZ9)", "T2 sequence (whole entry)": "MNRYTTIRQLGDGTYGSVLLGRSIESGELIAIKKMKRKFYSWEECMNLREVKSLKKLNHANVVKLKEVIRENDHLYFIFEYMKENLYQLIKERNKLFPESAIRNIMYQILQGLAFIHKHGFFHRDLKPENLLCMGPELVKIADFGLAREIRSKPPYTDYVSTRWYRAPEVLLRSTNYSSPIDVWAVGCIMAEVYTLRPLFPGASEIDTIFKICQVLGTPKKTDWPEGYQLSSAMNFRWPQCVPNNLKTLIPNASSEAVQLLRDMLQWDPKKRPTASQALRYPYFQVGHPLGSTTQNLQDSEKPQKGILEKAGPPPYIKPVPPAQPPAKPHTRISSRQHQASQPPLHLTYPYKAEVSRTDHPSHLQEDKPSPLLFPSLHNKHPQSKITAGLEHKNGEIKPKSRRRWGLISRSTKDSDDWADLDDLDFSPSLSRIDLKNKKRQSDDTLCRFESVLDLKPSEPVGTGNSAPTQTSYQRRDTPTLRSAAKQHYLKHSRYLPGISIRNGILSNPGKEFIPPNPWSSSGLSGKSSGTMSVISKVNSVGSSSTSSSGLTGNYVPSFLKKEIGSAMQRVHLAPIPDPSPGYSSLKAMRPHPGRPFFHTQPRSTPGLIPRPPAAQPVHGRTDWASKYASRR", "assay": "Inhibition of human recombinant ICK at 15 nM related to control ULK1"}}, "data": [{"smiles": "O=C(N[C@@H](C1CC1)C(F)(F)F)c1cc(-c2cnn3cc(-c4ccc(F)cc4)cnc23)cs1", "values": [{"measurement": "fold change (FC)", "setting": "[1]", "result": 0}, {"measurement": "fold change (FC)", "setting": "[2]", "result": 0.45}, {"measurement": "inhibition", "setting": "[3]", "result": 0, "unit": "%"}, {"measurement": "fold change (FC)", "setting": "[4]", "result": 0.16}, {"measurement": "fold change (FC)", "setting": "[5]", "result": 0.07}, {"measurement": "fold change (FC)", "setting": "[6]", "result": 0}]}, {"smiles": "CNC(=O)c1ccccc1Oc1nc(Nc2cc(OC)c(OC)c(OC)c2)ncc1Br", "values": [{"measurement": "inhibition", "setting": "[7]", "result": 41, "unit": "%"}, {"measurement": "fold change (FC)", "setting": "[8]", "result": 0.15}, {"measurement": "fold change (FC)", "setting": "[9]", "result": 0}, {"measurement": "inhibition", "setting": "[10]", "result": 0, "unit": "%"}, {"measurement": "inhibition", "setting": "[11]", "result": 0, "unit": "%"}, {"measurement": "inhibition", "setting": "[12]", "result": 0, "unit": "%"}]}, {"smiles": "CC(C)[C@H](NC(=O)c1cc(-c2cnn3cc(-c4ccc(OCCN5CCCCC5)cc4)cnc23)cs1)C(F)(F)F", "values": [{"measurement": "inhibition", "setting": "[13]", "result": 0, "unit": "%"}, {"measurement": "fold change (FC)", "setting": "[14]", "result": 0}]}]}
